SMILES strings stand for the structures. pIC50: −log10 of the molar value. Active and inactive are the calls of the source. The rule behind the calls is not given here.

For one series, the system named is Brain. As to the kind of experiment: Antioxidant activity in brain homogenate (unknown origin) assessed as decrease in TBARS formation by UV-visible spectrophotometric method. The series is classed as functional, tissue-based. In a few lines:
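Brain tissue homogenate mixed with test sample at five concentrations, SDS, 20% acetic acid and […], then heated at 95°C for 60 min. After cooling, the chromogen was extracted into butanol:pyridine (15:1) and centrifuged. Absorbance of the organic layer was read at 532 nm against a blank, in duplicate. % inhibition of TBARS = (Abs control − Abs sample)×100/Abs control.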

Series [1] deals with Acetylcholinesterase (Homo sapiens, UniProt P22303). Put plainly: Inhibition of AChE (unknown origin).
Series [2] addresses Cholinesterase (Equus caballus) (UniProt P81908). As to the kind of experiment: Inhibition of equine serum BChE at 10 uM using S-butyrylthiocholine chloride as substrate preincubated for 15 mins followed by substrate addition and measured for 45 mins by Ellmans microplate assay. A digest of the protocol:
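BuChE Ellman microplate assay at single 10 µM concentration: 0.1 M sodium phosphate buffer pH 8, sample in DMSO (1% final DMSO), 15 min room-temperature preincubation, then DTNB and S-butyrylthiocholine chloride; absorbance at 412 nm for 45 min, corrected by enzyme-free blanks. Quadruplicate, repeated at least twice; percent inhibition ± SD.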
For orientation: DTNB colorimetry detects thiols as they appear.

The test system of series [3] is Mus musculus. Put plainly: Reversal of scopolamine-induced memory impairment in Swiss albino mouse assessed as decrease in transfer latency time at 200 mg/kg, po administered for 8 days followed by scopolamine challenge after 60 mins of last dose measured after 45 mins by elevated plus maze test. The series is classed as functional, organism-based. A digest of the protocol: (§1)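 Swiss albino mice (20–25 g, both sexes), dosed p.o. once daily for eight days; scopolamine HBr 0.4 mg/kg i.p. given 1 h after the last dose. Transfer latency on elevated plus maze (open to closed arm, all four legs) recorded 45 min after scopolamine, after five 5-min pre-trials. Step-down latency on Cook's pole apparatus measured 24 h after training. Dunnett post-test.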

Series [4] relates to Mus musculus. Put plainly: Reversal of scopolamine-induced memory deficit in Swiss albino mouse assessed as increase in step down latency time at 200 mg/kg, po administered for 8 days followed by scopolamine challenge by step down inhibitory avoidance test. The series is classed as functional, organism-based. A digest of the protocol: as §1
Series [5] has as its target Acetylcholinesterase (Electrophorus electricus, UniProt O42275). As to the kind of experiment: Inhibition of electric eel AChE using acetylthiocholine iodide as substrate preincubated for 15 mins followed by substrate addition and measured for 45 mins by Ellmans microplate assay.
For the next series, the target named is Cholinesterase (Equus caballus, UniProt P81908). Put plainly: Inhibition of equine serum BuChE using S-butyrylthiocholine chloride as substrate preincubated for 15 mins followed by substrate addition and measured for 45 mins by Ellmans microplate assay.
For series [6], the system named is Mus musculus. Put plainly: Toxicity in Swiss albino mouse assessed as effect on behavior at 800 mg/kg, po administered for 14 consecutive days. The series is classed as organism-based. The note with it: in vivo. In a few lines:
(§2)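 Acute oral toxicity per OECD-423 in Swiss albino mice (20–25 g), 3 male + 3 female per group, acclimatized 15 days; suspension in water with 1% w/v sodium carboxymethylcellulose, given p.o. at 900 then 800 mg/kg. Clinical signs, behaviour (awareness, mood, CNS excitation/depression, autonomic reflexes) and mortality observed at 15 min–72 h and up to 14 days.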

Series [7] concerns Mus musculus. As to the kind of experiment: Toxicity in Swiss albino mouse assessed as mortality at 800 mg/kg, po administered for 14 consecutive days. The series is classed as organism-based. To be noted: in vivo. In a few lines:
as §2

For series [8], the system named is Mus musculus. As to the kind of experiment: Toxicity in Swiss albino mouse assessed as effect on awareness at 800 mg/kg, po administered for 14 consecutive days. The series is classed as organism-based. The note with it: in vivo. A digest of the protocol:
as §2

In series [9] the test system is Mus musculus. Put plainly: Toxicity in Swiss albino mouse assessed as effect on mood at 800 mg/kg, po administered for 14 consecutive days. The series is classed as organism-based. To be noted: in vivo. In a few lines: as §2
Series [10] concerns Mus musculus. As to the kind of experiment: Toxicity in Swiss albino mouse assessed as CNS excitation at 800 mg/kg, po administered for 14 consecutive days. The note with it: in vivo. The series is classed as organism-based. A digest of the protocol:
as §2

In series [11] the test system is Mus musculus. Put plainly: Toxicity in Swiss albino mouse assessed as CNS depression at 800 mg/kg, po administered for 14 consecutive days. The series is classed as organism-based. To be noted: in vivo. A digest of the protocol:
as §2

In series [12] the test system is Mus musculus. Put plainly: Toxicity in Swiss albino mouse assessed as effect on autonomic reflexes at 800 mg/kg, po administered for 14 consecutive days. The series is classed as organism-based. To be noted: in vivo. In a few lines:
as §2

Series [13] can be described thus: Toxicity in Swiss albino mouse assessed as mortality at 900 mg/kg, po administered for 14 consecutive days. The series is classed as organism-based. To be noted: in vivo. In a few lines: as §2
Series [14] concerns Mus musculus. Put plainly: Reversal of scopolamine-induced memory impairment in Swiss albino mouse assessed as decrease in transfer latency time at 50 to 100 mg/kg, po administered for 8 days followed by scopolamine challenge after 60 mins of last dose measured after 45 mins by elevated plus maze test. The series is classed as functional, organism-based. A digest of the protocol:
(§3)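 Swiss albino mice (20–25 g, both sexes) were acclimatized 15 days and had five 5-min baseline trials on the elevated plus maze. Oral vehicle, test or piracetam (200 mg/kg) was given for 8 days. Scopolamine 0.4 mg/kg i.p. followed 1 h after the last dose. Training started 45 min later: each mouse was placed at the open-arm end facing away, and transfer latency was timed until all four legs entered a closed arm.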

The subject of series [15] is Mus musculus. As to the kind of experiment: Reversal of scopolamine-induced memory deficit in Swiss albino mouse assessed as increase in step down latency time at 50 to 100 mg/kg, po administered for 8 days followed by scopolamine challenge by step down inhibitory avoidance test. The series is classed as functional, organism-based. A digest of the protocol:
(§4)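 Done after the EPM session in the same mouse groups: oral test dosing for 8 days, then scopolamine 0.4 mg/kg i.p. Training used Cook's pole apparatus, a wooden platform on a bronze-bar grid, with each mouse placed on the platform and allowed to step down. 24 h later the mouse was lowered onto the platform and step-down latency was timed. Dunnett post-test was applied.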

The subject of series [16] is Mus musculus. As to the kind of experiment: Reversal of scopolamine-induced memory impairment in Swiss albino mouse assessed as decrease in transfer latency time at 50 mg/kg, po administered for 8 days followed by scopolamine challenge after 60 mins of last dose measured after 45 mins by elevated plus maze test. The series is classed as functional, organism-based. In a few lines:
as §3

Series [17] has as its system Mus musculus. As to the kind of experiment: Reversal of scopolamine-induced memory deficit in Swiss albino mouse assessed as increase in step down latency time at 50 mg/kg, po administered for 8 days followed by scopolamine challenge by step down inhibitory avoidance test. The series is classed as functional, organism-based. A digest of the protocol: as §4

Sequence of Cholinesterase (Equus caballus) (P81908 whole entry): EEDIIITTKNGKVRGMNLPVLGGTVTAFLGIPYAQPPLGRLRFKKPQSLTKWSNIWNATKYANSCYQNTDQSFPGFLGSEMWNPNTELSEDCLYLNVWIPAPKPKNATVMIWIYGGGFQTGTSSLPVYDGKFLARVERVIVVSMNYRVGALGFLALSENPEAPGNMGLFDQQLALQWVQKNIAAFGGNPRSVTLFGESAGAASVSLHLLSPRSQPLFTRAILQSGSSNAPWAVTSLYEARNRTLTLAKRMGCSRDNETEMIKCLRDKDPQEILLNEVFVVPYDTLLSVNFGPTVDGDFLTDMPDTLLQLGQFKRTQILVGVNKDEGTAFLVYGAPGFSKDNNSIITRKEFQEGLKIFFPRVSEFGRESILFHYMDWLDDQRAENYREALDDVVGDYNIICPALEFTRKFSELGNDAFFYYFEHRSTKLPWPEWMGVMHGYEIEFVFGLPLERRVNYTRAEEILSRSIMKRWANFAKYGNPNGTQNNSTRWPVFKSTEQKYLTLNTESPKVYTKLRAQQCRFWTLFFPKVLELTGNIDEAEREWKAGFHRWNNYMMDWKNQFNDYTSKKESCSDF
Sequence of Acetylcholinesterase (Electrophorus electricus, UniProt O42275) (O42275 whole entry): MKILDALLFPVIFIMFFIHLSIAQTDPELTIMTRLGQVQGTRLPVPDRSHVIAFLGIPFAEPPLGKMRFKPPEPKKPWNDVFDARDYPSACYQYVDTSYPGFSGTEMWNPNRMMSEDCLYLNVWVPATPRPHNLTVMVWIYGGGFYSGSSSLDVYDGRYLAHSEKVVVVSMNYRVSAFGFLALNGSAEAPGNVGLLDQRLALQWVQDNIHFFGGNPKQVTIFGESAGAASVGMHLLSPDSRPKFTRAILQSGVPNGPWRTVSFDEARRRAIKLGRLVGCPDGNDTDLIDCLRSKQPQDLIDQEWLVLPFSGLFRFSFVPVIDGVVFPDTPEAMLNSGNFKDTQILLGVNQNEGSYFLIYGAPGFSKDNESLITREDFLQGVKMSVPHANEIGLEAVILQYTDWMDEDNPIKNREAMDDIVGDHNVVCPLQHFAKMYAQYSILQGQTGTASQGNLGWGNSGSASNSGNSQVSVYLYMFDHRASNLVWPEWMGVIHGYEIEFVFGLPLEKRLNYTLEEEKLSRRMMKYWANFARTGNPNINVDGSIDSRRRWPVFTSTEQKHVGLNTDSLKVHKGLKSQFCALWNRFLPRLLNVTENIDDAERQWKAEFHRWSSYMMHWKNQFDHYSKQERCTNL
Sequence of Acetylcholinesterase (Homo sapiens, UniProt P22303) (P22303 whole entry): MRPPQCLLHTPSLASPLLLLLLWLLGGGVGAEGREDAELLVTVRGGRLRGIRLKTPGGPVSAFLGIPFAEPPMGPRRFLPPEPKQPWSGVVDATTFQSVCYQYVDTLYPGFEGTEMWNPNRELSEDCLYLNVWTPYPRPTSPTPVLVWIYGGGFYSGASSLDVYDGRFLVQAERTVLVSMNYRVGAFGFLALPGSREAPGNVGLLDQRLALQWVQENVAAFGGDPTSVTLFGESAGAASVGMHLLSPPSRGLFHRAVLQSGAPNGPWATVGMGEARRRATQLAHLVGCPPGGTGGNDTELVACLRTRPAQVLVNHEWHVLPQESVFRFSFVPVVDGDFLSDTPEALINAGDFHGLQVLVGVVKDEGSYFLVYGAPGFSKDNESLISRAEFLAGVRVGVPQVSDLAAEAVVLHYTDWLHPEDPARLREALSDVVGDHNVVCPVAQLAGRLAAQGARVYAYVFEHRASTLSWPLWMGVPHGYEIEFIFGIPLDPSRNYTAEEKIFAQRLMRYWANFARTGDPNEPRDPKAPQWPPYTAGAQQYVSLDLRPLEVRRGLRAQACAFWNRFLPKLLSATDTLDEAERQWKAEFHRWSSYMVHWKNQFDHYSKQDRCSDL
Sequence of Cholinesterase (P81908 whole entry): as the sequence (P81908 whole entry) above

Regarding `O=C1O[C@H]([C@@H](O)CO)C(O)=C1O` [ASCORBIC ACID], in the series with Brain, the pIC50 (as a rule, the negative decadic logarithm of the IC50, by convention in mol/L) was 4.41.
For the compound `CCc1nn(CCCN2CCN(c3cccc(Cl)c3)CC2)c(=O)n1CCOc1ccccc1` [NEFAZODONE], the negative-log IC50 (pIC50) on Acetylcholinesterase [1] was 5.98.
For the compound `Oc1ccc(-c2nc(-c3ccccc3)c(-c3ccccc3)[nH]2)cc1`, the inhibition (usually the drop in the measured response relative to a control, in per cent) in series [2] was “inactive”. Further, the pIC50 with Brain was 4.21.
On to `NC(=O)CN1CCCC1=O`, for which the outcome in the series on Mus musculus [3] and in the series with Mus musculus [4] was Active.
`Oc1ccc(-c2nc(-c3ccccc3)c(-c3ccccc3)[nH]2)cc1O` had an inhibition in [2] of 79.5%. Further, in the series with Brain, the pIC50 is 4.23.
The compound `COc1cc(-c2nc(-c3ccccc3)c(-c3ccccc3)[nH]2)cc(OC)c1OC` showed an inhibition in [2] of 81.3%. The IC50 result against Acetylcholinesterase [5] was “Not Active”. The results for the pIC50 on Cholinesterase (read-out: IC50) and with Brain were 5.30 and 4.21, respectively. Moreover, the Activity result in the series with Mus musculus [6], in the series on Mus musculus [7], with Mus musculus [8], with Mus musculus [9], in the series with Mus musculus [10] and in the series on Mus musculus [11] was “Non-Toxic” throughout. Moreover, the Activity result in the series with Mus musculus [12] is reported as “Non-Toxic”. Moreover, the mortality (in general, the percentage killed) at 14 days in series [13] amounted to 50%. Moreover, the outcome in the series on Mus musculus [14] and in the series with Mus musculus [15] was Active.
Take `COc1cc(-c2nc(-c3ccccc3)c(-c3ccccc3)[nH]2)cc(OC)c1O`: the inhibition entry in [2] is “inactive”. Further, the pIC50 with Brain was 3.58.
At Acetylcholinesterase [1], `CCCCOc1ccc(C(=O)CCN2CCCCC2)cc1` [DYCLONINE] showed a pIC50 of 6.74.
In the case of `c1ccc(-c2nc(-c3ccccc3)c(-c3ccccc3)[nH]2)cc1`, in series [2], the inhibition result was “inactive”. Further, the pIC50 in the series on Brain was 3.97.
In the case of `Oc1ccccc1-c1nc(-c2ccccc2)c(-c2ccccc2)[nH]1`, the inhibition in [2] was found to be 13.7%. Further, in the series on Brain, the pIC50 is 4.00.
On to `COc1ccc(-c2nc(-c3ccccc3)c(-c3ccccc3)[nH]2)cc1OC`, for which, in series [2], the inhibition result was “inactive”. The pIC50 in the series with Brain was 4.03.
The compound `COc1cccc(-c2nc(-c3ccccc3)c(-c3ccccc3)[nH]2)c1` returned an inhibition in series [2] of 19.2%. Also, the negative logarithm of the IC50 (pIC50) in the series on Brain is 4.06.
In the case of `Oc1cccc(-c2nc(-c3ccccc3)c(-c3ccccc3)[nH]2)c1`, the inhibition result in [2] is “inactive”. In addition, the values for the pIC50 on Acetylcholinesterase [5] (read-out: IC50) and with Brain were 5.27 and 4.21, respectively. The IC50 result on Cholinesterase is “Not Active”. For the same compound, the outcome with Mus musculus [16] and in the series with Mus musculus [17] was Active.
`c1ccc(-c2nc[nH]c2-c2ccccc2)cc1` came in with an inhibition in series [2] of 13%. Further, the pIC50 in the series with Brain is 4.03.

The values are drawn from ChEMBL document CHEMBL4219069, “In silico studies, synthesis and pharmacological evaluation to explore multi-targeted approach for imidazole analogues as potential cholinesterase inhibitors with neuroprotective role for Alzheimer's disease” (Bioorg Med Chem, 2018).
